Reference: ChEMBL document CHEMBL1145097 (J Med Chem, 2003)
pIC50, pKi: −log10 of the molar value. Values belong to the molecule of their own block, whether it stands above or below them.

Key:
[1] = LogD value was determined; type: physicochemical; conditions: octanol/water
Procedure, shortened: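 log D determined by an HPLC method.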

[2] = target: Metabotropic glutamate receptor 5 (Rattus norvegicus, UniProt P31424); experiment: Tested for displacement of [3H]3-methoxy-5-(pyridin-2-ylethynyl) pyridine from Metabotropic glutamate receptor 5 in rat cortical membrane; type: cell membranes
Procedure, shortened: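 Rat cortical membranes; displacement of [3H]-3-methoxy-5-(pyridin-2-ylethynyl)pyridine bound to native mGlu5. Geometric mean with standard deviation and number of replicates.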

[3] = target: Metabotropic glutamate receptor 5 (Homo sapiens, UniProt P41594); experiment: Tested in vitro against human recombinant Metabotropic glutamate receptor 5 stably expressed in LtK cells by [Ca2+] flux assay using glutamate as agonist
[4] = target: T1, Glutamate receptor ionotropic, NMDA 2B (Homo sapiens, UniProt Q05586+Q13224); experiment: Tested for in vitro antagonistic activity against human N-methyl-D-aspartate glutamate receptor 2B; type: functional
Procedure, shortened: (§1)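 Cell line stably expressing recombinant human NR1A/2B NMDA receptors. Inhibition of NMDA/glycine-evoked rise in intracellular Ca2+. Six-point concentration-response curve with 8-22 cells per concentration.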

[5] = target: Metabotropic glutamate receptor 1 (Homo sapiens, UniProt Q13255); experiment: Tested for in vitro antagonistic activity against Metabotropic glutamate receptor 1; type: functional
Procedure, shortened: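 Ca2+ flux assay at mGlu1a, with compounds tested in both agonist and antagonist modes. Initial screen at 10 µM; concentration-response curves generated where inhibition was seen.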

Rattus norvegicus [6] = experiment: Amount in vivo in rat brain after intraperitoneal dose of 3 mg/Kg; type: ADME, organism-based; conditions: ip, read-out: Brain level
Procedure, shortened: (§2)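 Rats given 3 mg/kg ip; brain (hippocampus) and plasma drug levels measured 1 h after dosing. Mean ± SEM, n = rats per group.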

Rattus norvegicus [7] = experiment: Amount in vivo in rat cerebrospinal fluid (CSF) after oral dose of 30 mg/Kg; conditions: read-out: CSF levels
Rattus norvegicus [8] = experiment: In vivo intraperitoneal effective dose to block fear conditioning in rats was determined by FPS (fear potentiated startle) model of anxiety; type: functional; conditions: ip
Procedure, shortened: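 Fear-potentiated startle anxiety model in rats. Compound given ip and measurement taken 1 h after administration. 8 rats/group. ED50 reported as mean, with ED50 values from individual experiments (95% confidence interval).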

[9] = (§3) Amount in vivo in rat plasma after intraperitoneal dose of 3 mg/Kg; type: ADME, organism-based; conditions: ip, read-out: Plasma level; procedure, shortened: as §2
[10] = target: T2, Amine oxidase [flavin-containing] A (Mus musculus, UniProt Q64133); experiment: Tested for in vitro antagonistic activity against Monoamine oxidase; type: functional
T2 sequence (Q64133 whole entry): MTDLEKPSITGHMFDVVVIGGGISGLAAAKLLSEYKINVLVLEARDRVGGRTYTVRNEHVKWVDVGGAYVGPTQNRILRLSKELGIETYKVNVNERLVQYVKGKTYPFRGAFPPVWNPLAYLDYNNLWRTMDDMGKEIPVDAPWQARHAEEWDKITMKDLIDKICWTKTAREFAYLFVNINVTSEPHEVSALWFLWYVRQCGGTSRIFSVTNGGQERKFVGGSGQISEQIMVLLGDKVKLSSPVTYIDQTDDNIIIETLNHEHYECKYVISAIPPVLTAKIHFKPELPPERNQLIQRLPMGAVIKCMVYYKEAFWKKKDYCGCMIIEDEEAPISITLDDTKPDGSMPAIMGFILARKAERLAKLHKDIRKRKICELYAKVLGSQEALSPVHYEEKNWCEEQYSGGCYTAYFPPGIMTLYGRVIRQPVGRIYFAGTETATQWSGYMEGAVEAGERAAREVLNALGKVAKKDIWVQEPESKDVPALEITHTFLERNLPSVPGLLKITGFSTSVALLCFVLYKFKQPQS
Procedure, shortened: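 Radioligand displacement of [125I]RTI-55 ([125I]methyl (1R,2S,3S,5S)-3-(4-iodophenyl)-8-methyl-8-azabicyclo[3.2.1]octane-2-carboxylate) from MAO-A. Compounds were first screened at 10 µM.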

[11] = target: T1, Glutamate receptor ionotropic, NMDA 2B; experiment: Tested for in vitro antagonistic activity against recombinant human N-methyl-D-aspartate glutamate receptor 2B; type: functional; procedure, shortened: as §1
Rattus norvegicus [12] = experiment: as §3; type: ADME, organism-based; conditions: ip, read-out: Plasma level; procedure, shortened: as §2
[13] = target: T2, Amine oxidase [flavin-containing] A; experiment: Tested for in vitro antagonistic activity against Monoamine oxidase A; type: functional
Procedure, shortened: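 Displacement of [125I]RTI-55 binding at MAOA. IC50 given with range in parentheses. Initial screen at 10 µM, followed by concentration-response curves where inhibition was detected.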

Chain of Metabotropic glutamate receptor 5 (Homo sapiens, UniProt P41594) (P41594 whole entry): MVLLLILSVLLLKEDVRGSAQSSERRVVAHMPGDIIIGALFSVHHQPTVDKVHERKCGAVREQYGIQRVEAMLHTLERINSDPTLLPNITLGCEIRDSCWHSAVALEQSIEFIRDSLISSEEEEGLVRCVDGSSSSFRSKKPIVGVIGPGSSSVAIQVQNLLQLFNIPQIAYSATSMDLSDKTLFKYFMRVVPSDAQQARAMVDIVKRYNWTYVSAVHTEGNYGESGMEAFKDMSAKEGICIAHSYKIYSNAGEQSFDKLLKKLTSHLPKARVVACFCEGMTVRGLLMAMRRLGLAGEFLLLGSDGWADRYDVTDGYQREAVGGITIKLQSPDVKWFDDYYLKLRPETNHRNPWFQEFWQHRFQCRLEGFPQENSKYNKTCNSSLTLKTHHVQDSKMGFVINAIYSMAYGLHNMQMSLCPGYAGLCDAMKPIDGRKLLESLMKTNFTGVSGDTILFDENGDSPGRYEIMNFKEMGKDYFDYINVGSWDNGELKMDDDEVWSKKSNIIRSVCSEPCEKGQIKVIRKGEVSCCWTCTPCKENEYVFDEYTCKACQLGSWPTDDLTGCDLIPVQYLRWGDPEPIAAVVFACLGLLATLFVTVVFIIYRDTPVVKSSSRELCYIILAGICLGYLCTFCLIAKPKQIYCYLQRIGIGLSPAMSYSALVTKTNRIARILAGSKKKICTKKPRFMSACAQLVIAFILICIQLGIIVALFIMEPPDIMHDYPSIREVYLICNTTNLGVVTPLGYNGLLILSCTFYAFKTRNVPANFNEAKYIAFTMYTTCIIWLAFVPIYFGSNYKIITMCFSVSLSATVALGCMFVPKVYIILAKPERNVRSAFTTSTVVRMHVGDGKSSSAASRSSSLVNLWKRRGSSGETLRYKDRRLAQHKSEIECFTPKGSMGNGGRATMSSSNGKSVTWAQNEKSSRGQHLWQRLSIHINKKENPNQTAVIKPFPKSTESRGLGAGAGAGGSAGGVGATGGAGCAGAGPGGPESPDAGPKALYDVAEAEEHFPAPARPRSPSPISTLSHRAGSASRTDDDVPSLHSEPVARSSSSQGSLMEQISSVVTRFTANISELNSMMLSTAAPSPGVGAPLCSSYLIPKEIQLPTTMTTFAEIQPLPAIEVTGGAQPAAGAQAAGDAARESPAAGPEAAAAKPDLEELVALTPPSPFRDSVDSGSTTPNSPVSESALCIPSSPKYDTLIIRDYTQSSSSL
Chain of Metabotropic glutamate receptor 5 (Rattus norvegicus, UniProt P31424) (P31424 whole entry): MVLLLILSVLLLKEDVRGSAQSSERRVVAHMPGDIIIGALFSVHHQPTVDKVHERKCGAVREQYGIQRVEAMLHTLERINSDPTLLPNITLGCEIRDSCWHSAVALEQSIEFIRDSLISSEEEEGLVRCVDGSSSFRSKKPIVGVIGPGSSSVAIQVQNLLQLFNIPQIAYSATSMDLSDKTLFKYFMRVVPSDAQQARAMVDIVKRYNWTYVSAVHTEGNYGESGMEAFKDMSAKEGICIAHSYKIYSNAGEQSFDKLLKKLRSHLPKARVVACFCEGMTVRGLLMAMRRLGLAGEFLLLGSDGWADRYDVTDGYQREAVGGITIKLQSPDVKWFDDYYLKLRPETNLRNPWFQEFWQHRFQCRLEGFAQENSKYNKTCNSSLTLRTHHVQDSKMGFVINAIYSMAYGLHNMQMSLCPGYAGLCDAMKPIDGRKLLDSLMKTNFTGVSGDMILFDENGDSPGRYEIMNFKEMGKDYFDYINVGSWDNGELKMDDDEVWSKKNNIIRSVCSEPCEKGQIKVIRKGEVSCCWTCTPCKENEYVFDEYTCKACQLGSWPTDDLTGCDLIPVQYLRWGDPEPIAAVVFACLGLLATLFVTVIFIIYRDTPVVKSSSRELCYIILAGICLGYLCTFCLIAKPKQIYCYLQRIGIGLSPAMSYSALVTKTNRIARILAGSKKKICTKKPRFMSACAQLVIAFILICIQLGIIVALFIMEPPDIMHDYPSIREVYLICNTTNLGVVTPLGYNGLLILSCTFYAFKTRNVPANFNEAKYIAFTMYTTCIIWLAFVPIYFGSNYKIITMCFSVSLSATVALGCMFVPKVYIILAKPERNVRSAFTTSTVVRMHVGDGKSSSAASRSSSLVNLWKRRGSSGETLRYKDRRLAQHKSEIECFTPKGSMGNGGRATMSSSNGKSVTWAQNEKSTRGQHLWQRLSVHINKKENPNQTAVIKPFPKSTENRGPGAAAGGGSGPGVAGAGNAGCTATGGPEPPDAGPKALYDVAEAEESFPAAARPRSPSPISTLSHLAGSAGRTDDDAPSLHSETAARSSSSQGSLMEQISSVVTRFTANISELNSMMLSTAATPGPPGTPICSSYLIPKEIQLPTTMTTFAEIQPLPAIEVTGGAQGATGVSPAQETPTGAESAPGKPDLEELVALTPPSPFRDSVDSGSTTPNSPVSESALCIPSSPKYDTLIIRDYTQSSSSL
T1 sequence (Q13224 whole entry, one chain of several): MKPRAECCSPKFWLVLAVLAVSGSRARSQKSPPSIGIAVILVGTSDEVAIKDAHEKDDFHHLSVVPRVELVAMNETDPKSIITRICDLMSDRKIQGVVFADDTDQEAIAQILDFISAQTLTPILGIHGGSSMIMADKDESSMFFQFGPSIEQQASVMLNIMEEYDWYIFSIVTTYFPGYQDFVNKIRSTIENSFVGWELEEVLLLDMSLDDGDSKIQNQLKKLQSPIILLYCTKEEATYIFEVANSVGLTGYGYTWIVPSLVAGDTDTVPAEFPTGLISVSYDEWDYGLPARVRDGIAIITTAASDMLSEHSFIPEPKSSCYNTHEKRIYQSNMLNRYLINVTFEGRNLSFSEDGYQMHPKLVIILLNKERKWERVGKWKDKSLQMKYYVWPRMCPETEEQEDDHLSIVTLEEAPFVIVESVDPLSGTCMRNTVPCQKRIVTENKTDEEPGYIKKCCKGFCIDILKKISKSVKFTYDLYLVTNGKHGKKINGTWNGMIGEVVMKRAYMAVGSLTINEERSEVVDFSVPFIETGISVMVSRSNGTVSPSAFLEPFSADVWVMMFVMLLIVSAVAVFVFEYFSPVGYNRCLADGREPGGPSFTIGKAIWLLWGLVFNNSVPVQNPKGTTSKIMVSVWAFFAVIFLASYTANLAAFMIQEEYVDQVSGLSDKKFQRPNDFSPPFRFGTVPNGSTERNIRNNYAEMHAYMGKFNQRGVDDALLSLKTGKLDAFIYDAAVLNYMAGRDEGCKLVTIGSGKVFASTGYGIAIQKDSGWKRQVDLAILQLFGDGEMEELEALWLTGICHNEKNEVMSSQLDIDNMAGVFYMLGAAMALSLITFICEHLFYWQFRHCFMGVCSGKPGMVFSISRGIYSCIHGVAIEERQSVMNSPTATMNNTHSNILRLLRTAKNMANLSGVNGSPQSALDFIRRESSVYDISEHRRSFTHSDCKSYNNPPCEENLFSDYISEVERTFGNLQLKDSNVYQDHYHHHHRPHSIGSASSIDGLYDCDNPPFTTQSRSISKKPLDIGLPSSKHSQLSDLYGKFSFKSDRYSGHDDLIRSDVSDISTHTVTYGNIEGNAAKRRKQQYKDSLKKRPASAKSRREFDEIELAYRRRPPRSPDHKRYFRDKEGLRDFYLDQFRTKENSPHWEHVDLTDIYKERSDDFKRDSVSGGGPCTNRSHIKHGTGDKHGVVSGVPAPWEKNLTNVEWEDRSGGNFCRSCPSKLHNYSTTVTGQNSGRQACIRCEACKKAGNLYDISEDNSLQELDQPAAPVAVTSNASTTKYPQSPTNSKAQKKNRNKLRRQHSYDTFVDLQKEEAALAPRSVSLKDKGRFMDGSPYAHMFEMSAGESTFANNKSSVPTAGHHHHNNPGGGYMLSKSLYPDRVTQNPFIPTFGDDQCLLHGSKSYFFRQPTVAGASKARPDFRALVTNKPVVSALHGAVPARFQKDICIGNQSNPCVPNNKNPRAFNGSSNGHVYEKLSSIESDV
Chain of Metabotropic glutamate receptor 1 (Q13255 whole entry): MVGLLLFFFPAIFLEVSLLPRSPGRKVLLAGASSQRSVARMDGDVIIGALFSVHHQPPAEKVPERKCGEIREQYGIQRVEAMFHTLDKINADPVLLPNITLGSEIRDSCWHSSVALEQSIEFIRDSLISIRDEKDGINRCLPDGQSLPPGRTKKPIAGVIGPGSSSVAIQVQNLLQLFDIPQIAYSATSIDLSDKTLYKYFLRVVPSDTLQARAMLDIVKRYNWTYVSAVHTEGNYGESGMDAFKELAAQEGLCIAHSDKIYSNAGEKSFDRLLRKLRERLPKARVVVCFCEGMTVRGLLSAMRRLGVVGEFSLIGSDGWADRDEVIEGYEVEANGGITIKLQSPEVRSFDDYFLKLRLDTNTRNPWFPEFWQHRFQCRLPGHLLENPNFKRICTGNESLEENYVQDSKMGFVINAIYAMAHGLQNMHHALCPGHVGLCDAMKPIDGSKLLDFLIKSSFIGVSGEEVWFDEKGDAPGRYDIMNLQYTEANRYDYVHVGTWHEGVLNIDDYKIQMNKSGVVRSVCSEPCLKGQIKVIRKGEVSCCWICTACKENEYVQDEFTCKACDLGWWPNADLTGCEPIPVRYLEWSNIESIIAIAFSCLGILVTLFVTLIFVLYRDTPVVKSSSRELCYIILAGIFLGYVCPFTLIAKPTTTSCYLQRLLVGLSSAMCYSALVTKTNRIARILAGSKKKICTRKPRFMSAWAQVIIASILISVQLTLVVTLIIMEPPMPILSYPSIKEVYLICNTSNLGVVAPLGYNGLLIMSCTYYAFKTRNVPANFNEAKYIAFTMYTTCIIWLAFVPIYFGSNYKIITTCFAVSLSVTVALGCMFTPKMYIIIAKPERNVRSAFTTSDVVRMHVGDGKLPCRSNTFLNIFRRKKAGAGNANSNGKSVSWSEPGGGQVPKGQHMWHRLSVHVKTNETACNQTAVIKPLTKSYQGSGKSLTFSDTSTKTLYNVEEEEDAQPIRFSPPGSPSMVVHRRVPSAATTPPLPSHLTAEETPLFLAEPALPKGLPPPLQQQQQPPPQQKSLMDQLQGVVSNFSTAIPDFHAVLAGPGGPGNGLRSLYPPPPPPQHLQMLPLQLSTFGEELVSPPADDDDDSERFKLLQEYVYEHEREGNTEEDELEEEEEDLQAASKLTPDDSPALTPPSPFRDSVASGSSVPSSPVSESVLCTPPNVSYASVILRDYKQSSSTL

SMILES: Cc1nc(C#Cc2ccncc2)cs1
logD [1]: 2.1 | pKi [2]: 6.67 | pIC50 [3]: 6.91

SMILES: C(#Cc1nccs1)c1ccccc1
logD [1]: 3.2 | pKi [2]: 6.82 | pIC50 [3]: 7.09

SMILES: Cc1nc(C#Cc2cccnc2)cs1
pIC50 [11]: < 3.52 | pIC50 [5]: < 4.00 | concentration (Rattus norvegicus [6]): 1400 nM | concentration (Rattus norvegicus [7]): 1000 nM | logD [1]: 2.1 | ED50 (Rattus norvegicus [8]): 1 mg/kg | concentration (Rattus norvegicus [12]): 1200 nM | pIC50 [13]: 4.52

SMILES: Cc1nc(C#Cc2ccccn2)cs1
logD [1]: 1.9 | pKi [2]: 7.32 | pIC50 [3]: 7.28

More lines, main results first:

pIC50 [4]: 4.74 | pIC50 [5]: < 4.00 | concentration (Rattus norvegicus [6]): 830 nM | concentration (Rattus norvegicus [7]): 210 nM | logD [1]: 3.5 | concentration [9]: 390 nM | pIC50 [10]: 5.10
SMILES: Cc1cccc(C#Cc2ccccc2)n1
ED50 (Rattus norvegicus [8]): 5 mg/kg

logD [1]: 3.3 | pKi [2]: 8.22 | pIC50 [3]: 8.22
SMILES: Cc1nc(C#Cc2ccccc2)cs1

logD [1]: 2.6 | pKi [2]: 7.49 | pIC50 [3]: 7.89
SMILES: Cc1csc(C#Cc2ccccc2)n1

logD [1]: 2.6 | pKi [2]: 6.85 | pIC50 [3]: 7.01
SMILES: C(#Cc1cscn1)c1ccccc1
